Assay [1] concerns U-937. The assay is described as follows: Induction of human U937 cells attachment at 0.1 to 1000 nM treated for 24 hrs measured after 60 hrs. Format: functional, cell-based. In a few lines:
(§1)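 Floating and attached cells counted 60 hr after treatment, giving proliferation (total count) and attachment. Mean ± SEM of five independent experiments.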

For assay [2], the system named is U-937. In words: Antiproliferative activity against human U937 cells at 0.1 to 1000 nM after 60 hrs. Type of assay: functional, cell-based. In a few lines:
as §1

Assay [3] addresses T1, Protein kinase C epsilon type (Homo sapiens) (UniProt Q02156).
T1 sequence (whole entry): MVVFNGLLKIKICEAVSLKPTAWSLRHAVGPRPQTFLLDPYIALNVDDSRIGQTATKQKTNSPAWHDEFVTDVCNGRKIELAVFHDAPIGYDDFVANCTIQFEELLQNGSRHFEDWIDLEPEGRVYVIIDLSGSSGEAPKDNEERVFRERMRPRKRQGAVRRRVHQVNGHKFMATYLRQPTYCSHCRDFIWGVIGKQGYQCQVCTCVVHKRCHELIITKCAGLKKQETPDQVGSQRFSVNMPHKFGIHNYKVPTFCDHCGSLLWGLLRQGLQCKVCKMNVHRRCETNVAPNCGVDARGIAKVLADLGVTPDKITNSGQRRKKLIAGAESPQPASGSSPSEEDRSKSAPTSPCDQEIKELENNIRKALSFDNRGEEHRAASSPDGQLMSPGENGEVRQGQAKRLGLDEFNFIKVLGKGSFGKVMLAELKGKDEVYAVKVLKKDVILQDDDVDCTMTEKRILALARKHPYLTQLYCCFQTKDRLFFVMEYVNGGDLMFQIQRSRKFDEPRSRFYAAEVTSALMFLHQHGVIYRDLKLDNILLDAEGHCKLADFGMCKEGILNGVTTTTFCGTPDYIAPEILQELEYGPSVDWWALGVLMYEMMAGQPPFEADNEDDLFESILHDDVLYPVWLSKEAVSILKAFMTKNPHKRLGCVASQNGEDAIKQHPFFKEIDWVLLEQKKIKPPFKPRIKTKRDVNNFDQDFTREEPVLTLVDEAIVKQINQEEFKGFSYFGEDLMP
The assay is described as follows: Modulation of PKCepsilon in human K562 cells assessed as […] after 24 hrs by Western blotting analysis. Format: cell-based. The essentials: (§2)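 K562 cells (150,000 cells/ml) treated 24 hr after plating with a dose range for 24 hr. Total cell lysates analysed by Western blot for C1 domain-containing proteins, with actin as loading control. Representative of three independent experiments.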
Background: A western blot detects proteins with antibodies after separation by electrophoresis.

The target of assay [4] is T2, Ras guanyl-releasing protein 3 (Homo sapiens) (UniProt Q8IV61).
T2 sequence (whole entry): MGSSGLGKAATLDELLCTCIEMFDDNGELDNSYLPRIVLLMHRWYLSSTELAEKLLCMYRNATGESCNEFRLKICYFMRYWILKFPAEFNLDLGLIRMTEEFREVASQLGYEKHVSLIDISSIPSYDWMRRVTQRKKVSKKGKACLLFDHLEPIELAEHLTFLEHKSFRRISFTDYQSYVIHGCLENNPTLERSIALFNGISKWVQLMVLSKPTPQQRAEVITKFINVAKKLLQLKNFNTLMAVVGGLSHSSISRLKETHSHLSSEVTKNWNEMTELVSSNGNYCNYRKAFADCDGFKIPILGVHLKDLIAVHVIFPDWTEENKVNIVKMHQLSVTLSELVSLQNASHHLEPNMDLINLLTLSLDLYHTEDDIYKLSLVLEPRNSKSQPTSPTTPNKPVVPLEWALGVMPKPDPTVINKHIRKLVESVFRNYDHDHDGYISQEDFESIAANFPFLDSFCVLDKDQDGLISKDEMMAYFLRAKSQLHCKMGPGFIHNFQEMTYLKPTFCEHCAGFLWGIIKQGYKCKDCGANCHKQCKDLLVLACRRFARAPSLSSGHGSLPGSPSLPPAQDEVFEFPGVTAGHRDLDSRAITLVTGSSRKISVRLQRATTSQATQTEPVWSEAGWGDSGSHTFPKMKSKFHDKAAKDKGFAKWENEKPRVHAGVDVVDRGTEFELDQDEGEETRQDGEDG
In words: Modulation of RASGRP3 in human K562 cells assessed as […] after 24 hrs by Western blotting analysis. Format: cell-based. In a few lines: as §2

A short description of assay [5]: Binding affinity to PKC.
Assay [6] has as its system U-937. In words: Induction of human U937 cells attachment at 0.1 to 3000 nM treated for 24 hrs measured after 60 hrs. Type of assay: functional, cell-based. In a few lines:
(§3)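 U937 cells were seeded, then treated 24 h later across a concentration series. Floating and attached cells were counted separately 60 h after treatment, giving proliferation and attachment read-outs. Data are mean ± SEM of five independent experiments.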

The subject of assay [7] is U-937. The assay is described as follows: Antiproliferative activity against human U937 cells at 0.1 to 3000 nM after 60 hrs. Type of assay: functional, cell-based. In a few lines: as §3
The subject of assay [8] is K562. In words: Antiproliferative activity against human K562 cells after 60 hrs in presence of PMA. Format: functional, cell-based. The essentials:
(§4)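 K562 or MV4-11 cells were seeded, then exposed to compound 24 h later alongside 10 nM PMA. Total cell number was counted 60 h after treatment. Data are mean ± SEM of three independent experiments.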

Assay [9] has as its system MV4-11. In words: Antiproliferative activity against human MV411 cells after 60 hrs in presence of PMA. Type of assay: functional, cell-based. The essentials: as §4
For assay [10], the system named is K562. The assay is described as follows: Inhibition of PMA-induced human K562 cell attachment treated for 24 hrs measured after 60 hrs. Type of assay: functional, cell-based.
The test system of assay [11] is MV4-11. The assay is described as follows: Inhibition of PMA-induced human MV411 cell attachment treated for 24 hrs measured after 60 hrs. Format: functional, cell-based.
Assay [12] has as its system K562. The assay is described as follows: Inhibition of bryostatin1-induced human K562 cell attachment treated for 24 hrs measured after 60 hrs. Format: functional, cell-based.
Assay [13] deals with MV4-11. The assay is described as follows: Inhibition of bryostatin1-induced human MV411 cell attachment treated for 24 hrs measured after 60 hrs. Type of assay: functional, cell-based.
The subject of assay [14] is K562. In words: Antiproliferative activity against human K562 cells after 60 hrs in presence of PMA.
Assay [15] relates to MV4-11. The assay is described as follows: Antiproliferative activity against human MV411 cells after 60 hrs in presence of PMA.
Assay [16] concerns U-937. The assay is described as follows: Inhibition of PMA-induced human U937 cell attachment treated for 24 hrs measured after 60 hrs. Type of assay: functional, cell-based. In a few lines: as §1
Assay [17] has as its system U-937. The assay is described as follows: Inhibition of PMA-induced human U937 cells antiproliferation activity after 60 hrs. Type of assay: functional, cell-based. The essentials:
as §1

Assay [18] addresses Protein kinase C beta type (Homo sapiens) (UniProt P05771). In words: Modulation of PKCbeta in human K562 cells assessed as protein down-regulation after 24 hrs by Western blotting analysis. Format: cell-based. The essentials:
as §2

Assay [19] deals with Protein kinase C delta type (Homo sapiens) (UniProt Q05655). In words: Modulation of PKCdelta in human K562 cells assessed as protein down-regulation after 24 hrs by Western blotting analysis. Format: cell-based. In a few lines:
as §2

The source of these data is ChEMBL document CHEMBL2029315 (Bioorg Med Chem Lett, 2012).

Calls of active or inactive are those of the source. The rule behind the calls is not given here.

As a reminder, the Ki is the equilibrium dissociation constant of an inhibitor or competing ligand from its target. High values mean lower affinity, low ones higher affinity.

Protein kinase C delta type (Homo sapiens), sequence (Q05655 whole entry, looked up): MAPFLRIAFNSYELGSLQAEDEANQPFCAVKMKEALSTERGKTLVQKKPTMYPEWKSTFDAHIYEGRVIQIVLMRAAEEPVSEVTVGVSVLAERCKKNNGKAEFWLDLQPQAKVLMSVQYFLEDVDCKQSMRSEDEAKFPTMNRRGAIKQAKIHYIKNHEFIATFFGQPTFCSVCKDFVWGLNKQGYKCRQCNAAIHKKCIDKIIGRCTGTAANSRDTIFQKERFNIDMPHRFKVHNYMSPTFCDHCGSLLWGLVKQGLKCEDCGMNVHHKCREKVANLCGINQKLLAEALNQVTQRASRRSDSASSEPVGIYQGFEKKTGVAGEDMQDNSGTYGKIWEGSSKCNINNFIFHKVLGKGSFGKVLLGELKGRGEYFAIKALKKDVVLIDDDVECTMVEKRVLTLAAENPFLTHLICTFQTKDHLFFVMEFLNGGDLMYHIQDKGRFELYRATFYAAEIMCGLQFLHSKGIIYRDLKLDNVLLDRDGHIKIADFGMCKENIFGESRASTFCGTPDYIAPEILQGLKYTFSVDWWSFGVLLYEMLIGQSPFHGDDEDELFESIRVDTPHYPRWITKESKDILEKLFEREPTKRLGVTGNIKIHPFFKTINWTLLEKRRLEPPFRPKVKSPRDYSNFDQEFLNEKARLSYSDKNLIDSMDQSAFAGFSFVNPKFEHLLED
Protein kinase C beta type (Homo sapiens), sequence (P05771 2-671 limits assumed): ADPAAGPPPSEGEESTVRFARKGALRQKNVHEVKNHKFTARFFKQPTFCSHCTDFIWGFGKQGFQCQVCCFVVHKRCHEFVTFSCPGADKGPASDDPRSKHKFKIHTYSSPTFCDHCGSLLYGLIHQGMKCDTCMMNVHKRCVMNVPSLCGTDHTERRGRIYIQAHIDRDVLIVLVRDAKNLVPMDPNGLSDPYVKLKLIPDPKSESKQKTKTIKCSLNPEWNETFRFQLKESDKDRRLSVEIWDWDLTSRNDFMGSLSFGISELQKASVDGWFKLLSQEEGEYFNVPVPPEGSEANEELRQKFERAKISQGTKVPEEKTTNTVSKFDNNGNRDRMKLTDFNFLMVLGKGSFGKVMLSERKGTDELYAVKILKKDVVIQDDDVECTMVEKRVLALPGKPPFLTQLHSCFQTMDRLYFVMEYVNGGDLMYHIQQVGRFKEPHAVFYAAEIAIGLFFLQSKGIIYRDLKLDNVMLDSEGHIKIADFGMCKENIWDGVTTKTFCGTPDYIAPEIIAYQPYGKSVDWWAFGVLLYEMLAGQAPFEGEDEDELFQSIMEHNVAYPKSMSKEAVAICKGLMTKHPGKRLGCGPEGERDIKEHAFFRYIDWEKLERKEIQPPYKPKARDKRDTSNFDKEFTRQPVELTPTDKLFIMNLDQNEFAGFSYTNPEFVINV

Regarding `CCCCCCCCCCCCCC(=O)O[C@@H]1[C@@H](C)[C@@]2(O)[C@@H](C=C(CO)C[C@]3(O)C(=O)C(C)=C[C@@H]23)[C@@H]2C(C)(C)[C@]12OC(C)=O`, the outcome (with U-937 [1]; with U-937 [2]; in assay [3]; in [4]) was Active.

In [5], `C=C1C[C@H]2C[C@@H]3O[C@@H](CC(=C)C3(C)C)C[C@@H](O)CC(=O)O[C@@H]([C@@H](C)O)C[C@@H]3C/C(=C\C(=O)OC)[C@H](OC(=O)/C=C/C=C/CCC)[C@@](O)(O3)C(C)(C)/C=C/[C@@H](C1)O2` displayed a Ki of 1.08 nM. Also, the result (in the assay on U-937 [6]; with U-937 [7]; in assay [3]; in assay [4]) was Active. Moreover, the Activity result in the assay with K562 [8], in the assay with MV4-11 [9], in the assay with K562 [14] and in the assay with MV4-11 [15] was “Dose-dependent effect” throughout. For the same compound, the inhibition result in the assay with K562 [10] and with MV4-11 [11] was “inactive” throughout. Moreover, the inhibition result in the assay on K562 [12] and with MV4-11 [13] was “Active” each time.

Take `CCC/C=C/C=C/C(=O)O[C@H]1/C(=C/C(=O)OC)C[C@H]2C[C@H]([C@@H](C)O)OC(=O)C[C@H](O)C[C@@H]3C[C@H](OC(C)=O)C(C)(C)[C@](O)(C[C@@H]4C/C(=C/C(=O)OC)C[C@H](/C=C/C(C)(C)[C@]1(O)O2)O4)O3`: the inhibition result in the assay with U-937 [16] and in the assay with U-937 [17] was “Dose-dependent effect” in each case. In addition, the result in [18] and in assay [19] was Active. The result in assay [3] and in assay [4] was inactive.
